Laboratory results from ChEMBL document CHEMBL1153229, “The first synthetic agonists of FFA2: Discovery and SAR of phenylacetamides as allosteric modulators” (Bioorg Med Chem Lett, 2010).
Active and inactive are the calls of the source. The calls are words filed in the database; no cut-off is given here.

Experiments:
[1] = system: Rattus norvegicus; test: Clearance in Sprague-Dawley rat at 0.5 mg/kg, iv; type: ADME, organism-based; design: dose 0.5 mg/kg, route intravenous; details: in vivo
How it was run: (§1)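 Male Sprague-Dawley rats dosed 0.5 mg/kg iv.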

[2] = system: Rattus norvegicus; test: AUC in Sprague-Dawley rat at 0.5 mg/kg, iv; type: ADME, organism-based, Plasma; design: dose 0.5 mg/kg, route intravenous; details: in vivo; how it was run: as §1
[3] = Mean residence time in Sprague-Dawley rat at 0.5 mg/kg, iv; type: ADME, organism-based; design: dose 0.5 mg/kg, route intravenous; details: in vivo; how it was run: as §1
[4] = Volume of distribution at steady state in Sprague-Dawley rat at 0.5 mg/kg, iv; type: ADME, organism-based; design: dose 0.5 mg/kg, route intravenous; details: in vivo, read-out: Vdss; how it was run: as §1
[5] = AUC in mouse at 5 mg/kg, po; type: ADME, organism-based; design: dose 5 mg/kg, route oral; details: plasma
[6] = Mean residence time in mouse at 5 mg/kg, po; type: ADME, organism-based; design: dose 5 mg/kg, route oral; details: in vivo
[7] = Tmax in mouse at 5 mg/kg, po; type: ADME, organism-based; design: dose 5 mg/kg, route oral; details: in vivo
[8] = system: 3T3-L1; test: Inhibition of lipolysis in mouse 3T3L1 cells; type: functional, cell-based
How it was run: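 Lipolysis measured in 3T3L1 adipocytes across a concentration range of test compound. Sensitivity to pertussis toxin treatment also examined. Means of three experiments.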

[9] = system: Mus musculus; test: Reduction in plasma free fatty acid level in overnight fasted wild type C57BL/6 mouse at 3 mg/kg, ip after 15 mins; type: functional, organism-based; design: dose 3 mg/kg
How it was run: (§2)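 Male-unspecified C57BL6 mice, wild type or FFA2 knockout, fasted overnight. Given compound or vehicle (10% dimethyl acetamide, 10% ethanol, 30% propylene glycol, 50% saline) ip at 10 ml/kg. Tail blood sampled before and 15 minutes after injection. Plasma FFA measured by enzymatic kit. Ten animals per group; t test.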

[10] = system: Mus musculus; test: Reduction in plasma free fatty acid level in overnight fasted FFA2 knockout C57BL/6 mouse at 20 mg/kg, ip after 15 mins; type: functional, organism-based; design: dose 20 mg/kg; how it was run: as §2
[11] = molecular target: T1, Free fatty acid receptor 3 (Homo sapiens) (UniProt O14843); test: Agonist activity at FFA3 receptor up to 30 uM; type: functional
T1 sequence (whole entry): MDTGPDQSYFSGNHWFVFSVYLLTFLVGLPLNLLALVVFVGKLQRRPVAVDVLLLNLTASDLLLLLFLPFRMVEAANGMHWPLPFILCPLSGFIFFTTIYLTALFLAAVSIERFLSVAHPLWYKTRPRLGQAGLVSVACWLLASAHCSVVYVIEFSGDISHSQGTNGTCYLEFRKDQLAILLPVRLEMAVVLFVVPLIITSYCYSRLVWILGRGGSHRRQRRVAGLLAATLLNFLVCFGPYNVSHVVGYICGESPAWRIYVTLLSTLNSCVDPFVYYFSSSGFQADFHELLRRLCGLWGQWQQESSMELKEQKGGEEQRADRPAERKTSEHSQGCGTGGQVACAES

[12] = molecular target: Hydroxycarboxylic acid receptor 2 (Homo sapiens) (UniProt Q8TDS4); test: Agonist activity at GPR109A up to 30 uM; type: functional
[13] = molecular target: C-C chemokine receptor type 2 (Homo sapiens) (UniProt P41597); test: Agonist activity at CCR2 up to 30 uM; type: functional
[14] = molecular target: T2, C-X-C chemokine receptor type 3 (Homo sapiens) (UniProt P49682); test: Agonist activity at CXCR3 up to 30 uM; type: functional
T2 sequence (whole entry): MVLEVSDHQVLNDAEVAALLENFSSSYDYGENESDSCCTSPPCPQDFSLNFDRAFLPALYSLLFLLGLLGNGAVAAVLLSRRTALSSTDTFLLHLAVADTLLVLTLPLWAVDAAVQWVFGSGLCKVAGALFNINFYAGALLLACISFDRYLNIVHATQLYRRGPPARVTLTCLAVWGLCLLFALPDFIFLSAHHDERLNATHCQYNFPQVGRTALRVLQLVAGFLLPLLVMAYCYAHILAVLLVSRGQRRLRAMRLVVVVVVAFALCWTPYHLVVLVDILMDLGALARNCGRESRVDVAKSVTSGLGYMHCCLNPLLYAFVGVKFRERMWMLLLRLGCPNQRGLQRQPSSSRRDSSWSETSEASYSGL

[15] = molecular target: C-X-C chemokine receptor type 4 (Homo sapiens) (UniProt P61073); test: Agonist activity at CXCR4 up to 30 uM; type: functional
[16] = molecular target: T3, C-C chemokine receptor type 7 (Homo sapiens) (UniProt P32248); test: Agonist activity at CCR7 up to 30 uM; type: functional
T3 sequence (whole entry): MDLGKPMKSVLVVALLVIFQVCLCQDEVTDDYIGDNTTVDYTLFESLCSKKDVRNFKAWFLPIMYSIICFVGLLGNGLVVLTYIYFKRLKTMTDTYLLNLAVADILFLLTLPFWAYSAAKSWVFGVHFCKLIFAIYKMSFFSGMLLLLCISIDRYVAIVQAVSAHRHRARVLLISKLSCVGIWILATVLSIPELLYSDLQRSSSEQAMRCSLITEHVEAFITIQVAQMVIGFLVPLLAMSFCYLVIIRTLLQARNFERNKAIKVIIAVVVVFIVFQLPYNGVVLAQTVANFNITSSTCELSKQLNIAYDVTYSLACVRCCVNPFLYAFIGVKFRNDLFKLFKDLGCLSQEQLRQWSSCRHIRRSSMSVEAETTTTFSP

[17] = molecular target: T4, Endothelin receptor type B (Homo sapiens) (UniProt P24530); test: Agonist activity at ETBR up to 30 uM; type: functional
T4 sequence (whole entry): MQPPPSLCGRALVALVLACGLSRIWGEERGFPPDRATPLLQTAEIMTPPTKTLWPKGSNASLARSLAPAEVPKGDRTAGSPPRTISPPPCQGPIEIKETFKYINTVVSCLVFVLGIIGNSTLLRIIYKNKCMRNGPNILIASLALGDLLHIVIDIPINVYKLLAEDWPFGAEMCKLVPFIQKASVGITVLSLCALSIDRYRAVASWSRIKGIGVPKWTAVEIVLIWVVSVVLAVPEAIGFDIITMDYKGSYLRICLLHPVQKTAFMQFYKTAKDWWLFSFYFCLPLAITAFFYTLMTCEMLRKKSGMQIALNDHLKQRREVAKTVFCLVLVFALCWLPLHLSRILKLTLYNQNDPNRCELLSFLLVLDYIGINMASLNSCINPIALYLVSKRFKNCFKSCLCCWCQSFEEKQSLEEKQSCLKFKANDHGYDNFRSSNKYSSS

Sequence of C-X-C chemokine receptor type 4 (Homo sapiens) (P61073 whole entry): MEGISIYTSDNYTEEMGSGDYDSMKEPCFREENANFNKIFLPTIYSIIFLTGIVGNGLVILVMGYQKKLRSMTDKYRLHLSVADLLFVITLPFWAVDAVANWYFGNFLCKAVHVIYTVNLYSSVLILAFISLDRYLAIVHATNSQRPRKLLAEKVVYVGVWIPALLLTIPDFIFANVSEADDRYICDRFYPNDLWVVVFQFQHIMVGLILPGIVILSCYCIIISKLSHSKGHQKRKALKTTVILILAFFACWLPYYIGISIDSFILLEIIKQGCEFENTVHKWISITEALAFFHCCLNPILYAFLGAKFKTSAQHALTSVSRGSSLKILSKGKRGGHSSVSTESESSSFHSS
Sequence of C-C chemokine receptor type 2 (Homo sapiens) (P41597 whole entry, looked up): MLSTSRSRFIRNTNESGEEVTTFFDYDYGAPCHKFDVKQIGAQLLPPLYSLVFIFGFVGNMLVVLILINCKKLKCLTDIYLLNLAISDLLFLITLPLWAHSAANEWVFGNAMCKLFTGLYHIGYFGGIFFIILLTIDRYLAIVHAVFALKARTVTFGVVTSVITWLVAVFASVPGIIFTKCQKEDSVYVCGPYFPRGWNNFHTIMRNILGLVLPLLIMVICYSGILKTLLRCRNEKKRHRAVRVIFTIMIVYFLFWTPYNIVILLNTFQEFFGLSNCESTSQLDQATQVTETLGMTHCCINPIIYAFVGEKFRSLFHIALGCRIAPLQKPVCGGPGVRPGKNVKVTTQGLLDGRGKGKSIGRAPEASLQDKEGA
Sequence of Hydroxycarboxylic acid receptor 2 (Homo sapiens) (Q8TDS4 whole entry): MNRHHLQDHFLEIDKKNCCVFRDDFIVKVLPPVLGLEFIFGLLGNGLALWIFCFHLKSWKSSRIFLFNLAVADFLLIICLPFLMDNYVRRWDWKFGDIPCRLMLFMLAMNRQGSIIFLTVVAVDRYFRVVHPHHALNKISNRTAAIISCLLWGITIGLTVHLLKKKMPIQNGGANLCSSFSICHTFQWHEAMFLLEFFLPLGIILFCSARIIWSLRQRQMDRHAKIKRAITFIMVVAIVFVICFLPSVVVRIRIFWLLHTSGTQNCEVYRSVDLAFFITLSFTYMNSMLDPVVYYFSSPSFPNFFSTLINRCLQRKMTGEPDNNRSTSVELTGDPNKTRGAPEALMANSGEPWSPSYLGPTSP

CL [1]: 43.3 mL/min/kg
AUC [2]: 194 ng·h/mL
MRT [3]: 228 min
Vd [4]: 9.8 L/kg
AUC [5]: 62000 ng·h/mL
MRT [6]: 55.8 min
Tmax [7]: 19.8 min
Activity [11]: inactive
Activity [12]: inactive
Activity [13]: inactive
Activity [14]: inactive
Activity [15]: inactive
Activity [16]: inactive
Activity [17]: inactive
SMILES: CC(C)[C@H](C(=O)Nc1ncc(F)s1)c1ccc(Cl)cc1
inhibition [8]: Dose-dependent effect
Activity [9]: Active
Activity [10]: Active
